Assay outcomes (PubChem)
Compounds with a hit are over-represented: about 2.9% of the library has one in this group of screens.
Cneo AK release: Cryptococcus neoformans cell lysis inducers, primary screen, AK release luminescence, single concentration | C. neoformans lysis, adenylate kinase release luminescence, 4 h; normalised: neutral wells 0, clomiphene wells 100 | lysis activity, % at 15 µM | 360,000 compounds, 0.2% hits | AID 651654, 2012;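 active = mean lysis activity across replicates of at least 80%, whatever share of replicates individually reach that level; inactive = mean lysis activity below 80%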
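Material: C. neoformans cells | Amount: Yeast cell density of 5 × 10^6 cells/mL | Medium: Fresh YPD growth medium | Dosing: Single dose | Times: Static 4 h at 37 °C with compound, 1 h detection | Detection: AK luminescence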
rRNA inh HTS: reduced GFP signal of wild-type E. coli, primary screen, bacterial rRNA inhibitor project, GFP/RFP fluorescence, OD600, single point; E. coli WT GFP vs humanized-ribosome RFP mutants, 24 h; stronger effect = lower value; DMSO median 0, no signal -100; GFP signal change (wild-type ribosome), % (test concentration not listed); 350,000 compounds, 1.6% hits; AID 720706, 2013;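 active = significant combined selectivity score with lowered wild-type GFP, culture density cut under 30%, mutant RFP and density less affected; inactive = any of these conditions unmet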
Vif inh: HIV Vif self-association inhibitors, primary screen, imaging, HEK293T, single point | HEK293T cells, Vif self-association by quenched fluorescence, 24 h | inhibition, % at 7.49 µM | 340,000 compounds, 0.35% hits; in the data active = inhibition above about 50%, passing the limit was not always enough; inconclusive = no clear call, values can overlap the other calls; inactive = below about 31%
PglD inh: C. jejuni PglD acetyltransferase inhibitors, primary screen, biochemical, DTNB colorimetric, single point; purified PglD enzyme, DTNB colorimetric CoA detection; inhibition, % at 12.5 µM; 360,000 compounds, 0.098% hits; AID 602405, 2012; in the data active = inhibition above about 16%, passing the limit was not always enough; inconclusive = no clear call, values can overlap the other calls
PGC1a acetyl inh: inhibitors of PGC1a acetylation signal, primary screen, cell-based, U2OS, AlphaScreen, inhibitor mode; AlphaScreen anti-acetyl-lysine; with virally co-expressed GCN5 acetyltransferase; inhibition, % at 15.6 µM; 350,000 compounds, 0.17% hits;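 active = every replicate shows inhibition of at least 40%; inconclusive = mean inhibition at least 40% but some replicate below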;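 also: 0% = neutral control wells and 100% = positive control wells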
FGF22 binding: binders of human FGF22 protein, primary screen, FGF22 synaptogenesis inhibitor project, biophysical, thermal shift, single point; recombinant FGF22 thermal shift, SYPRO orange fluorescence; percent of sucrose octasulfate shift, DMSO zero; 340,000 compounds, 1.5% hits; AID 651658, 2012; activity (Tm shift, normalised), % at 9.99 µM; Fibroblast growth factor 22 (Homo sapiens), Q9HCT0;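 active = mean Tm shift, scaled 0 neutral to 100 positive control, at about 1.3% or above, every replicate too, limit read from the data; inconclusive = no clear call, values can overlap the other calls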
Target sequence (Q9HCT0 whole entry, looked up): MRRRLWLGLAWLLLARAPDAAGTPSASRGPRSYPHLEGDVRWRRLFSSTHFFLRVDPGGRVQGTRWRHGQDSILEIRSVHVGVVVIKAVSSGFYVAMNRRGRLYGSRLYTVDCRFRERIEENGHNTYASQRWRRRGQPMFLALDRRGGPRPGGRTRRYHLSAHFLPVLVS
The depositor's hits bear a star; ? = inconclusive; nt = not tested or not shown.

SMILES	Cneo AK release	rRNA inh HTS	Vif inh	PglD inh	PGC1a acetyl inh	FGF22 binding
O=C1CCCC/C1=N\Nc1ccc(OCc2ccccc2)cc1	nt	5	4	nt	nt	1.5*
CS(=O)(=O)N1CC2(C1)[C@@H](c1ccccc1)[C@@H](CO)N2C(=O)C1CCC1	nt	4	nt	nt	nt	nt
O=C(C[n+]1cc(-c2ccccc2)n2c1CCCCC2)c1ccc(Cl)cc1	0	-40*	10	-8	-6	0
C[C@@H]1CCCCO[C@@H](CN(C)C(=O)Nc2ccccc2)[C@@H](C)CN([C@@H](C)CO)C(=O)c2cc(NC(=O)Nc3cccc4ccccc34)ccc2O1	nt	0	nt	nt	-7	0
C[C@@H]1CN([C@@H](C)CO)S(=O)(=O)c2ccc(C#CC3(O)CCCC3)cc2O[C@@H]1CN(C)C(=O)Nc1ccccc1	-1	-5	nt	3	-3	1
COc1ccccc1C(=O)N1C[C@@H]2[C@H](c3ccccc31)[C@H](CO)N2CC1CCOCC1	-4	0	nt	-2	2	nt
Cn1cnc(S(=O)(=O)N[C@H]2C=C[C@@H](CC(=O)N3CCN(c4ccccc4)CC3)O[C@@H]2CO)c1	2	6	nt	-2	7	0
C[C@@H]1CN([C@@H](C)CO)C(=O)c2cc(C#CC3CCCCC3)cnc2O[C@@H]1CN(C)S(=O)(=O)c1ccccc1	-3	4	nt	5	-14	-1
Cc1ccc(NC(=O)c2n[nH]c(=O)c3ccccc23)cc1S(=O)(=O)N1CCOCC1	nt	11	-2	nt	nt	43*
COc1ccc(OC)c(C2C3CN(C(C)C)CC=C3C(C#N)=C(N)C2(C#N)C#N)c1 (stereo not given)	1	nt	95*	0	1	nt
CCC(=O)NC[C@H]1[C@H](c2ccccc2)[C@@H](CO)N1C(=O)C1CCC1	-2	5	nt	1	8	-1
Cc1noc(C)c1NC(=O)Nc1ccc2c(c1)C(=O)N([C@H](C)CO)C[C@H](C)[C@H](CN(C)CC1CCCCC1)O2	93*	1	nt	-2	-1	0
CC(=O)c1sc2nc(C)c3c(c2c1N)CCCC3	-2	-33*	-6	0	21	0
Cc1ccc(-c2ccc3c(c2)O[C@@H](CN(C)C(=O)Nc2ccccc2)[C@@H](C)CN([C@@H](C)CO)S3(=O)=O)cc1	0	0	nt	4	3	1.5*
O=C1CN(S(=O)(=O)Cc2ccccc2)C[C@@H]2[C@H](c3ccc(C#CC4CC4)cc3)[C@@H](CO)N12	nt	2	nt	nt	10	nt
O=C(NNC(=O)c1cccc(S(=O)(=O)N2CCc3ccccc32)c1)c1ccccc1	nt	-26*	-14	nt	10	0
O=C1CCCC(O)=C1Sc1cc(Cl)c(Cl)cc1Cl	-1	-23*	4	1	-10	0
FC(F)Sc1ccc(-n2cc(-c3ccccc3)[n+]3c2CCC3)cc1	nt	nt	-2	nt	nt	nt
C[C@@H]1CN([C@H](C)CO)C(=O)c2cccc(NS(=O)(=O)c3cn(C)cn3)c2O[C@@H]1CN(C)Cc1ccccc1	-1	2	nt	-1	nt	0
CCCn1c(SCc2ccc(C(=O)OC)o2)nc2ccccc2c1=O	2	5	-11	0	nt	0
COc1ccc(C2=NOC(C(=O)NCc3ccc(F)cc3)C2)cc1OC (stereo not given)	-2	-18	12	-2	-34	0
CSc1nsc(NN)n1	0	-33*	-2	3	13	0
CC(=O)Nc1nnc(S(N)(=O)=O)s1	0	nt	0	0	-10	0
O=C(C[C@@H]1C[C@@H]2c3cc(NS(=O)(=O)c4ccc(F)cc4)ccc3O[C@@H]2[C@@H](CO)O1)NCc1ccccc1F	59	-9	nt	-2	9	0
Cc1noc(C)c1S(=O)(=O)Nc1ccc2c(c1)C(=O)N([C@@H](C)CO)C[C@H](C)[C@@H](CN(C)Cc1ccc(Cl)c(Cl)c1)OCCCC[C@H](C)O2	nt	-8	nt	nt	12	0
SMILES	Cneo AK release	rRNA inh HTS	Vif inh	PglD inh	PGC1a acetyl inh	FGF22 binding
COc1ccc(-c2ccc3c(c2)[C@H]2[C@H](CCN2C(=O)c2cnccn2)[C@H](CO)N3)cc1	1	-4	nt	0	-5	1
Cc1ccccc1-n1ncc2c(SCC(=O)N3c4ccccc4CC3C)ncnc21 (stereo not given)	2	-26*	-7	nt	11	0
S=C(NCCc1ccc(Cl)cc1)NC1CC1	nt	5	8	nt	nt	44*
C[C@@H]1CN([C@H](C)CO)C(=O)c2cc(C#CC3CCCC3)cnc2O[C@H]1CN(C)C(=O)Nc1ccccc1	4	-4	nt	2	-6	0
C/C=C/c1ccc2c(c1)O[C@@H](CN(C)C(=O)c1ccc(F)cc1)[C@H](C)CN([C@@H](C)CO)S2(=O)=O	-15	-8	nt	3	-11	0
Cc1cccc(OCC(=O)N/N=C2/SCC(=O)N2Cc2ccco2)c1	nt	0	-2	nt	-3	43*
COc1cc(C=O)ccc1OCc1cn(CC(=O)c2ccc(O)cc2)nn1	-1	-15	2	4	5	1
COCCCNC(=S)N/N=C/c1ccc2ccccc2c1	nt	-32*	-3	nt	6	0
Nc1cc(Cl)nc(N/N=C/c2c(O)ccc3ccccc23)n1	nt	-20*	-5	nt	nt	0
Cc1ccc(O)c(NC(=O)c2noc3c2CCc2ccccc2-3)c1	nt	19	-1	nt	-2	43*
Cc1ccc2nc(SCC(=O)c3ccc(O)cc3O)[nH]c2c1	-6	-23*	-2	-3	6	0
C[C@H](CO)N1C[C@H](C)[C@@H](CN(C)C(=O)Nc2cccc3ccccc23)OCCCC[C@H](C)Oc2ccc(NS(=O)(=O)c3ccccc3)cc2C1=O	-6	4	nt	0	-20	-1
COc1ccccc1/C=C/C(=O)Oc1cccc2cccnc12	2	1	7	4	-6	43*
O=C(NNC1CC(=O)N(c2cccc(Cl)c2)C1=O)c1cccs1 (stereo not given)	14	nt	53*	0	-3	nt
CN(CC(=O)NCCc1ccc(S(N)(=O)=O)cc1)S(=O)(=O)c1ccc(Br)s1	-4	2	62*	2	23	0
